# Measured values: ChEMBL document CHEMBL3414553, “Novel imidazo[2,1-b]-1,3,4-thiadiazoles as promising antifungal agents against clinical isolate of Cryptococcus neoformans” (2015)
# Key:
# Format in all cases: functional
# [1] = Cytotoxicity against human OVCAR3 cells; settings: OVCAR-3
# MCF7 = test: Cytotoxicity against human MCF7 cells
# [2] = Cytotoxicity against human HL60 cells; settings: HL-60
# Candida albicans [3] = test: Antifungal activity against Candida albicans ATCC 90028 after 24 hrs by two-fold broth microdilution method; settings: ATCC 90028, 24 h
# How it was run: (§1)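 Strains subcultured one day before testing; colonies suspended in sterile water and adjusted to 0.5 McFarland (1.5 × 10^8 cfu/ml). Two-fold dilutions in MHB (medium pH 7.4 ± 0.1), final 200 to 0.39 µg/ml. Incubated 37 ± 1 °C for 24 h, then resazurin (0.4 mg/ml) added for a further 5 h. MIC read by colour: blue = no growth, pink = growth.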
# Candida albicans [4] = test: Antifungal activity against Candida albicans clinical isolate after 24 hrs by two-fold broth microdilution method; how it was run: as §1
# Cryptococcus neoformans [5] = test: Antifungal activity against […] ATCC 66031 after 24 hrs by two-fold broth microdilution method; settings: ATCC 66031, 24 h; how it was run: as §1
# Cryptococcus neoformans [6] = test: Antifungal activity against […] clinical isolate after 24 hrs by two-fold broth microdilution method; how it was run: as §1
# Aspergillus niger = test: Antifungal activity against Aspergillus niger ATCC 16404 after 24 hrs by two-fold broth microdilution method; settings: ATCC 16404, 24 h; how it was run: as §1
# Staphylococcus aureus = test: Antibacterial activity against Staphylococcus aureus ATCC 25923 after 24 hrs by two-fold broth microdilution method; settings: ATCC 25923, 24 h; how it was run: as §1
# Bacillus subtilis = test: Antibacterial activity against Bacillus subtilis ATCC 6051 after 24 hrs by two-fold broth microdilution method; settings: ATCC 6051, 24 h; how it was run: as §1
# Escherichia coli = test: Antibacterial activity against Escherichia coli ATCC 35218 after 24 hrs by two-fold broth microdilution method; settings: ATCC 35218, 24 h; how it was run: as §1
# Pseudomonas aeruginosa = test: Antibacterial activity against Pseudomonas aeruginosa ATCC 27853 after 24 hrs by two-fold broth microdilution method; settings: ATCC 27853, 24 h; how it was run: as §1
# Candida albicans [7] = test: Antimicrobial activity against Candida albicans
# Candida tropicalis = test: Antimicrobial activity against Candida tropicalis
# Cryptococcus neoformans [8] = test: Antimicrobial activity against […]
# [9] = test system: Mycobacterium tuberculosis; test: Antimicrobial activity against Mycobacterium tuberculosis H37Rv
# How it was run: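 M. tuberculosis H37Rv grown 5 d in 7H9-Tw-OADC with 10-point two-fold serial dilutions from DMSO (final DMSO 2%). Top concentration 200 µM, or 50-fold below the stock for poorly soluble compounds. Controls: medium/DMSO background, 100 µM rifampicin for zero growth, DMSO for maximum growth, plus a rifampicin dose-response. Growth read by OD590 and fluorescence (Ex 560/Em 590).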
# MDA-MB-231 = test: Cytotoxicity against human MDA-MB-231 cells
# MDA-MB-468 = test: Cytotoxicity against human MDA-MB-468 cells
SMILES,GI50 [1] [µM],GI50 (MCF7) [µM],GI50 [2] [µM],MIC (Candida albicans [3]) [µg/mL],MIC (Candida albicans [4]) [µg/mL],MIC (Cryptococcus neoformans [5]) [µg/mL],MIC (Cryptococcus neoformans [6]) [µg/mL],MIC (Aspergillus niger) [µg/mL],MIC (Staphylococcus aureus) [µg/mL],MIC (Bacillus subtilis) [µg/mL],MIC (Escherichia coli) [µg/mL],MIC (Pseudomonas aeruginosa) [µg/mL],MIC (Candida albicans [7]) [µg/mL],MIC (Candida tropicalis) [µg/mL],MIC (Cryptococcus neoformans [8]) [µg/mL],MIC [9] [µg/mL],GI50 (MDA-MB-231) [µM],GI50 (MDA-MB-468) [µM]
CC1=NN2C(=NC(C)C2C(=O)NNc2ccc(O)cc2)S1 (centres undefined),5.51,4.51,4.5,–,–,–,–,–,–,–,–,–,–,–,–,–,–,–
Brc1ccc(-c2nc3sc(-c4ccccc4)nn3c2/C=N/C2CC2)cc1,–,–,–,25,50,100,> 200,100,200,200,200,50,–,–,–,–,–,–
COc1ccc(-c2nn3c(/C=N/C4CC4)c(-c4ccc(Br)cc4)nc3s2)cc1,–,–,–,25,50,100,> 200,100,200,200,200,25,–,–,–,–,–,–
Clc1ccc(-c2nn3c(/C=N/C4CC4)c(-c4ccc(Br)cc4)nc3s2)cc1,–,–,–,25,50,100,200,100,200,200,200,50,–,–,–,–,–,–
Brc1ccc(-c2nc3sc(-c4ccc(I)cc4)nn3c2/C=N/C2CC2)cc1,–,–,–,25,50,100,> 200,100,200,200,200,50,–,–,–,–,–,–
COc1ccc(-c2nn3cc(-c4ccc(Br)cc4)nc3s2)cc1OC,–,–,–,–,–,–,–,–,–,–,–,–,6.25,12.5,6.25,–,–,–
O=C(NN=C1CCCCC1)c1ccncc1,–,–,–,–,–,–,–,–,–,–,–,–,–,–,–,30,–,–
Cc1ccc(C(=O)/C=C/c2c(-c3ccc(Br)cc3)nc3sc(-c4ccccc4Br)nn23)cc1,–,–,–,200,> 200,1.56,12.5,> 200,100,> 200,> 200,> 200,–,–,–,–,–,–
Brc1ccc(-c2nc3sc(-c4ccccc4Br)nn3c2/C=N/C2CC2)cc1,–,–,–,25,50,100,200,100,200,200,200,50,–,–,–,–,–,–
O=C(/C=C/c1c(-c2ccc(Br)cc2)nc2sc(-c3ccccc3Cl)nn12)c1ccccc1,–,–,–,> 200,> 200,12.5,12.5,> 200,> 200,> 200,100,> 200,–,–,–,–,–,–
O=C(/C=C/c1c(-c2ccc(Br)cc2)nc2sc(-c3ccc(Cl)cc3)nn12)c1ccccc1,–,–,–,> 200,> 200,6.25,12.5,> 200,> 200,> 200,> 200,> 200,–,–,–,–,–,–
COc1ccc(-c2nn3c(/C=C/C(=O)c4ccc(C)cc4)c(-c4ccc(Br)cc4)nc3s2)cc1,–,–,–,200,> 200,1.56,3.12,> 200,> 200,> 200,200,> 200,–,–,–,–,–,–
O=C(/C=C/c1c(-c2ccc(Br)cc2)nc2sc(-c3ccccc3Br)nn12)c1ccccc1,–,–,–,200,> 200,1.56,6.25,> 200,200,> 200,> 200,> 200,–,–,–,–,–,–
O=C(/C=C/c1c(-c2ccc(Br)cc2)nc2sc(-c3ccccc3)nn12)c1ccccc1,–,–,–,> 200,> 200,25,200,> 200,> 200,> 200,> 200,> 200,–,–,–,–,–,–
C[C@@H]1[C@H](O)[C@@H](C)/C=C/C=C/C=C/C=C/C=C/C=C/C=C/[C@H](O[C@@H]2O[C@H](C)[C@@H](O)[C@H](N)[C@@H]2O)C[C@@H]2O[C@](O)(C[C@@H](O)C[C@@H](O)[C@H](O)CC[C@@H](O)C[C@@H](O)CC(=O)O[C@H]1C)C[C@H](O)[C@H]2C(=O)O [AMPHOTERICIN B],–,–,–,0.25,25,1,1,1.95,–,–,–,–,–,–,–,–,–,–
CC1(C)S[C@@H]2[C@H](NC(=O)[C@H](N)c3ccc(O)cc3)C(=O)N2[C@H]1C(=O)O [AMOXICILLIN],–,–,–,–,–,–,–,–,< 0.39,< 0.39,< 0.39,< 0.39,–,–,–,–,–,–

SMILES,GI50 [1] [µM],GI50 (MCF7) [µM],GI50 [2] [µM],MIC (Candida albicans [3]) [µg/mL],MIC (Candida albicans [4]) [µg/mL],MIC (Cryptococcus neoformans [5]) [µg/mL],MIC (Cryptococcus neoformans [6]) [µg/mL],MIC (Aspergillus niger) [µg/mL],MIC (Staphylococcus aureus) [µg/mL],MIC (Bacillus subtilis) [µg/mL],MIC (Escherichia coli) [µg/mL],MIC (Pseudomonas aeruginosa) [µg/mL],MIC (Candida albicans [7]) [µg/mL],MIC (Candida tropicalis) [µg/mL],MIC (Cryptococcus neoformans [8]) [µg/mL],MIC [9] [µg/mL],GI50 (MDA-MB-231) [µM],GI50 (MDA-MB-468) [µM]
COc1ccc(C(=O)/C=C2\C(=O)Nc3ccc(Cl)cc32)cc1OC,–,3.95,–,–,–,–,–,–,–,–,–,–,–,–,–,–,8.54,4.76
Cc1ccc(C(=O)/C=C/c2c(-c3ccc(Br)cc3)nc3sc(-c4ccccc4Cl)nn23)cc1,–,–,–,50,> 200,50,100,> 200,200,> 200,> 200,> 200,–,–,–,–,–,–
Clc1ccc(-c2nn3c(/C=N/C4CCCCC4)c(-c4ccc(Br)cc4)nc3s2)cc1,–,–,–,50,50,100,> 200,100,200,200,200,50,–,–,–,–,–,–
COc1ccc(-c2nn3c(/C=C/C(=O)c4ccccc4)c(-c4ccc(Br)cc4)nc3s2)cc1,–,–,–,50,> 200,3.12,12.5,> 200,> 200,> 200,200,> 200,–,–,–,–,–,–
Brc1ccc(-c2nc3sc(-c4ccc(I)cc4)nn3c2/C=N/C2CCCCC2)cc1,–,–,–,25,50,100,> 200,100,200,200,200,50,–,–,–,–,–,–
Cc1ccc(C(=O)/C=C/c2c(-c3ccc(Br)cc3)nc3sc(-c4ccc(Cl)cc4)nn23)cc1,–,–,–,50,> 200,3.12,6.25,> 200,> 200,> 200,> 200,> 200,–,–,–,–,–,–
O=C(/C=C/c1c(-c2ccc(Br)cc2)nc2sc(-c3ccccc3Cl)nn12)c1cccs1,–,–,–,50,> 200,200,200,> 200,> 200,> 200,> 200,> 200,–,–,–,–,–,–
O=C(/C=C/c1c(-c2ccc(Br)cc2)nc2sc(-c3ccccc3)nn12)c1cccs1,–,–,–,200,> 200,6.25,6.25,> 200,> 200,> 200,> 200,> 200,–,–,–,–,–,–
Brc1ccc(-c2nc3sc(-c4ccccc4Br)nn3c2/C=N/C2CCCCC2)cc1,–,–,–,50,50,100,200,50,200,200,200,50,–,–,–,–,–,–
COc1ccc(-c2nn3c(/C=C/C(=O)c4cccs4)c(-c4ccc(Br)cc4)nc3s2)cc1,–,–,–,100,> 200,25,200,> 200,> 200,> 200,> 200,> 200,–,–,–,–,–,–
Cc1ccc(C(=O)/C=C/c2c(-c3ccc(Br)cc3)nc3sc(-c4ccccc4)nn23)cc1,–,–,–,25,> 200,25,100,> 200,> 200,> 200,> 200,> 200,–,–,–,–,–,–
Clc1ccccc1-c1nn2c(/C=N/C3CCCCC3)c(-c3ccc(Br)cc3)nc2s1,–,–,–,12.5,25,100,> 200,100,200,200,200,50,–,–,–,–,–,–
Clc1ccccc1-c1nn2c(/C=N/C3CC3)c(-c3ccc(Br)cc3)nc2s1,–,–,–,25,50,100,> 200,100,200,200,200,50,–,–,–,–,–,–
O=C(/C=C/c1c(-c2ccc(Br)cc2)nc2sc(-c3ccccc3Br)nn12)c1cccs1,–,–,–,> 200,> 200,3.12,12.5,> 200,> 200,> 200,> 200,> 200,–,–,–,–,–,–
O=C(/C=C/c1c(-c2ccc(Br)cc2)nc2sc(-c3ccc(Cl)cc3)nn12)c1cccs1,–,–,–,25,> 200,12.5,12.5,> 200,> 200,> 200,> 200,> 200,–,–,–,–,–,–
